Source: ChEMBL document CHEMBL1127580 (J Med Chem, 1994)

Assays:
[1] = biological target: Sodium-dependent dopamine transporter (Rattus norvegicus) (UniProt P23977); experiment: Inhibitory effect of [3H]cocaine binding when pre incubation was conducted under ultraviolet light; set-up: concentration or dose not given beside the values
Outline: (§1)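 Ligand (final 100 μM or as indicated, in DMSO or H2O) or vehicle preincubated 5 min with rat striatal membranes, either under reduced lighting or 4 in. from a UV source. […] Remaining binding expressed as percent of control.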

[2] = biological target: Sodium-dependent dopamine transporter (Rattus norvegicus) (UniProt P23977); experiment: Inhibitory effect of [3H]cocaine binding when pre incubation was conducted under reduced lighting; set-up: concentration or dose not given beside the values; outline: as §1
Rattus norvegicus [3] = organism: Rattus norvegicus; experiment: Tested for inhibition of [3H]-dopamine uptake into rat striatal synaptosomes; assay type: functional; conditions: Brain
[4] = biological target: Sodium-dependent dopamine transporter (Rattus norvegicus, UniProt P23977); experiment: Tested for inhibition of [3H]cocaine binding to rat striatal P2 membranes; assay type: cell membranes, Membrane
Outline: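 Fresh rat striatal P2 membranes in 10 mM Na2HPO4/0.25 M sucrose, pH 7.4, 200 μg protein. Filtration on PEI-soaked GF/B filters.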

Rattus norvegicus [5] = organism: Rattus norvegicus; experiment: Tested for inhibition of [3H]dopamine uptake into rat striatal synaptosomes; assay type: functional; conditions: Brain

Sodium-dependent dopamine transporter, sequence (P23977 whole entry): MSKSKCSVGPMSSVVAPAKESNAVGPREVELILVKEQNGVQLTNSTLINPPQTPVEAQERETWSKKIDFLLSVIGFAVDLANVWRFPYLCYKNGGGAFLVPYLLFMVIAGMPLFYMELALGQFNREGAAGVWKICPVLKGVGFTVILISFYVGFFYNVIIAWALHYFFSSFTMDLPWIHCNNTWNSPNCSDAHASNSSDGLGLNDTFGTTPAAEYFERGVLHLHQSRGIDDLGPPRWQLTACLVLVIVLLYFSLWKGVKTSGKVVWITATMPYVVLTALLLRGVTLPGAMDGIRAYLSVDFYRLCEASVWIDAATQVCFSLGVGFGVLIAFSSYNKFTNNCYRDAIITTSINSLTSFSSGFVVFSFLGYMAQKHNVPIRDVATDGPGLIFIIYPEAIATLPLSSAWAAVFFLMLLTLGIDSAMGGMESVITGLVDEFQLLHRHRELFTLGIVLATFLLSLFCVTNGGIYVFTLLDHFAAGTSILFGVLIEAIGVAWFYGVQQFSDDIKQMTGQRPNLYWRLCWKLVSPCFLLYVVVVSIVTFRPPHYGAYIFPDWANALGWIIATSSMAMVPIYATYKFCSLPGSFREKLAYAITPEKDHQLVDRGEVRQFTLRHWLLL
Sodium-dependent dopamine transporter (Rattus norvegicus), sequence (P23977 whole entry): as above

Q: For COC(=O)C1C(OC(=O)Nc2ccc(N=C=S)cc2)C[C@H]2CCC1N2C (some centres undefined), which Control [1] is on record?
A: The Control was 18.5%.

Q: What about the Control [2] of the same compound?
A: Its Control is 12.3%.

Q: And the IC50 (Rattus norvegicus [3])?
A: The IC50 was 490 nM.

Q: What about the IC50 [4] of the same compound?
A: The IC50 was 260 nM.

Q: For COC(=O)C1C(OC(=O)Nc2ccc(N=[N+]=[N-])cc2)C[C@H]2CCC1N2C (some centres undefined), which Control [1] is on record?
A: Its Control is 32.5%.

Q: What about the Control [2] of the same compound?
A: The Control was 86.3%.

Q: What about the IC50 (Rattus norvegicus [3]) of the same compound?
A: Its IC50 is 1180 nM.

Q: And the IC50 [4]?
A: The IC50 was 1000 nM.

Q: What does the source list for COC(=O)[C@@H]1C2CC[C@@H](C[C@@H]1OC(=O)c1ccccc1)N2C (single isomer, unassigned) [COCAINE]?
A: Control [1]: 74.1%; Control [2]: 138%; IC50 (Rattus norvegicus [3]): 210 nM

Q: With COC(=O)C1C(OC(=O)Nc2cccc(N=[N+]=[N-])c2)C[C@H]2CCC1N2C (some centres undefined) as the compound, how does the Control [1] read?
A: The Control was 39.1%.

Q: What about the Control [2] of the same compound?
A: Its Control is 102%.

Q: What about the IC50 (Rattus norvegicus [3]) of the same compound?
A: Its IC50 is 3900 nM.

Q: And the IC50 [4]?
A: The IC50 was 630 nM.

Q: How did the Control [1] turn out when COC(=O)C1C(OC(=O)Nc2cccc(N=C=S)c2)C[C@H]2CCC1N2C (some centres undefined) was run?
A: Its Control is 29.1%.

Q: What about the IC50 (Rattus norvegicus [5]) of the same compound?
A: Its IC50 is 4900 nM.

Q: And the Control [2]?
A: Its Control is 33.4%.

Q: And the IC50 [4]?
A: The IC50 was 960 nM.
